Assay results from different studies.
Each line is one published result; the experiments were not run side by side.
Cell line: MDA-MB-231
Effect on: cell growth or viability

| Compound | method | concentration | time | endpoint | value |
| --- | --- | --- | --- | --- | --- |
| COc1ccc2/c(=N/c3ccccc3NC(=O)[C@@H](N)C(C)(C)C)cc(-c3ccc4c(c3)OCO4)oc2c1 | CCK-8 | 1 µM |  | inhibition | 7.49% |
| O=C(NN=Cc1ccc(Br)cc1)C1CC(=O)N(c2ccc(F)cc2F)C1 (stereo not drawn) | MTT |  | 72 h | EC50 | 22.6 µM |
| Nc1nc(S)nc(O)c1N=Cc1cn(-c2ccccc2)nc1-c1ccc(Cl)cc1 |  |  | 48 h | CC50 | 18.4 µM |
| O=C(Nc1ccccc1)Nc1ccc(Oc2nc3ccccc3n3cnnc23)cc1 | MTT | 3.125 µM | 24 h | viability | 100% |
| Cc1ccc(-c2nn(-c3ccccc3)cc2C=Nc2c(N)nc(S)nc2O)cc1 |  |  | 48 h | CC50 | 14.3 µM |
| C[C@H](N)C(=O)Nc1ccccc1/N=c1\cc(-c2ccc3c(c2)OCCO3)oc2c(N)cccc12 | CCK-8 | 1 µM |  | inhibition | -1.6% |
| O=C(Nc1ccc(Cl)cc1)Nc1ccc(Oc2nc3ccccc3n3cnnc23)cc1 | MTT | 3.125 µM | 24 h | viability | 100% |
| NCCC(=O)Nc1ccccc1/N=c1\cc(-c2ccc3nc(N)oc3c2)oc2ccccc12 | CCK-8 | 1 µM |  | inhibition | 68.6% |
| O=C(NN=Cc1ccc(Cl)cc1)C1CC(=O)N(c2ccc(F)cc2F)C1 (stereo not drawn) | MTT |  | 72 h | EC50 | 29.9 µM |
| CNC(=O)c1cc(Oc2ccc(NC(=O)Nc3ccc(Cl)c(C(F)(F)F)c3)cc2)ccn1 | MTT | 25 µM | 24 h | viability | 24.3% |
| NCCC(=O)Nc1ccccc1/N=c1\cc(-c2ccc3c(c2)OCCO3)oc2cc(F)ccc12 | CCK-8 | 1 µM |  | inhibition | 52.9% |
| CCN(CC)CCNC(=O)c1c(C)[nH]c(/C=C2\C(=O)Nc3ccc(F)cc32)c1C | MTT |  | 72 h | EC50 | 3.4 µM |
